Measurements from different studies.
Lines come from different studies, so protocols differ.
Cell line: PC-9
Read-out: cell growth or viability
Time: 72 h

CC(C)CCn1cnc2ccc(-c3ccc4sc(NC(=O)Nc5ccc(F)cc5)nc4c3)cc2c1=O
IC50 (MTT): 9.09 µM

COc1ccc(NC(=O)NCc2cn(Cc3ccc(Cl)cc3)nn2)cc1
viability (CCK-8; 20 µM): 96.2%

O=C(Nc1cccc(-c2cn(Cc3ccc(Br)cc3)nn2)c1)Nc1ccccc1Br
viability (CCK-8; 20 µM): 128%

COc1ccc(NC(=O)Nc2ccc(-c3cn(Cc4ccc(Br)cc4)nn3)cc2)cc1
viability (CCK-8; 50 µM): 96.4%

O=C(Nc1ccc(Cl)cc1)Nc1ccc(-c2cn(Cc3ccc(Br)cc3)nn2)cc1
viability (CCK-8; 20 µM): 71.5%

COc1ccc(NC(=O)NCc2cn(Cc3ccccc3C)nn2)cc1
viability (CCK-8; 20 µM): 94.4%

O=C(Nc1ccc(-c2cn(Cc3ccc(Cl)cc3)nn2)cc1)Nc1ccccc1Br
viability (CCK-8; 50 µM): 103%

COc1ccc(NC(=O)Nc2cccc(-c3cn(Cc4ccc(Cl)cc4)nn3)c2)cc1
viability (CCK-8; 50 µM): 89.5%

COc1cccc(NC(=O)Nc2nc3cc(-c4ccc5ncn(CCN(C)C)c(=O)c5c4)ccc3s2)c1
IC50 (MTT): 5.24 µM

COc1ccc(N(Cc2csc(-c3ccccc3)n2)C(=O)CCCCCC(=O)NO)cc1
IC50 (MTT): 0.53 µM

COc1ccc(NC(=O)Nc2ccc(-c3cn(Cc4ccc(C)cc4)nn3)cc2)cc1
viability (CCK-8; 20 µM): 87.1%

O=C(Nc1nc2cc(-c3ccc4ncn(Cc5ccccc5)c(=O)c4c3)ccc2s1)c1ccccc1
IC50 (MTT): > 20 µM

O=C(Nc1ccc(Cl)cc1)Nc1ccc(-c2cn(Cc3ccc(Cl)cc3)nn2)cc1
viability (CCK-8; 50 µM): 81.3%

O=C(Nc1ccc(Cl)cc1)Nc1nc2cc(-c3ccc4ncn(CCN5CCOCC5)c(=O)c4c3)ccc2s1
IC50 (MTT): > 20 µM

COc1ccc(NC(=O)Nc2cccc(-c3cn(Cc4ccc(C)cc4)nn3)c2)cc1
viability (CCK-8; 50 µM): 92.6%

O=C(NCc1cn(Cc2ccc(Cl)cc2)nn1)Nc1ccccc1Br
viability (CCK-8; 50 µM): 127%

O=C(Nc1ccc(F)cc1)Nc1nc2cc(-c3ccc4ncn(CC5CC5)c(=O)c4c3)ccc2s1
IC50 (MTT): > 20 µM

COc1ccc(N(Cc2csc(-c3ccc(Br)cc3)n2)C(=O)CCCCCC(=O)NO)cc1
IC50 (MTT): 1.86 µM

O=C(NCc1cn(Cc2ccc(Br)cc2)nn1)Nc1ccccc1Br
viability (CCK-8; 20 µM): 99.2%

COc1ccc(NC(=O)Nc2nc3cc(-c4ccc5ncn(CCN6CCOCC6)c(=O)c5c4)ccc3s2)cc1
IC50 (MTT): > 20 µM
